Assay results taken from ChEMBL document CHEMBL5058577, “EUbOPEN Chemogenomics Library 2 (Multiplex)” (2022).

System: U2OS
Experiment: Multiplex assay against U2OS
Format: toxicity, cell-based
Details: human
Outline: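 Imaging took place on a CQ1 microscope at 37°C and 5% CO2 once compound had been added to live cells stained at seeding with Hoechst33342, BioTracker Green Microtubule Cytoskeleton Dye, MitoTracker Red and Annexin V Alexa Fluor 680. CellPathfinder machine-learning gating classed cells as Hoechst high-intensity objects or normal cells, classed normal cells as having healthy, pyknosed or fragmented nuclei, and classed pyknosed cells as mitotic or apoptotic. Tubulin, mitochondrial-mass and membrane-permeability phenotypes are per cents of the healthy-nucleus cells.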

[1] = 12 h, 1 µM, compound concentration 1 uM, replicate 1
[2] = 12 h, 1 µM, compound concentration 1 uM, replicate 2
[3] = 12 h, 10 µM, compound concentration 10 uM, replicate 1
[4] = 12 h, 10 µM, compound concentration 10 uM, replicate 2
[5] = 24 h, 1 µM, compound concentration 1 uM, replicate 1
[6] = 24 h, 1 µM, compound concentration 1 uM, replicate 2
[7] = 24 h, 10 µM, compound concentration 10 uM, replicate 1
[8] = 24 h, 10 µM, compound concentration 10 uM, replicate 2
[9] = 48 h, 1 µM, compound concentration 1 uM, replicate 1
[10] = 48 h, 1 µM, compound concentration 1 uM, replicate 2
[11] = 48 h, 10 µM, compound concentration 10 uM, replicate 1
[12] = 48 h, 10 µM, compound concentration 10 uM, replicate 2

CCCCCC(O)/C=C/[C@H]1C(=O)CC(O)C1C/C=C\CCCC(=O)O (stereo partly specified)
Population Apoptotic (%) [1]: 60%
Population Fragmented Nuclei (%) [1]: 28%
Population Healthy Nuclei (%) [1]: 59%
Population Hoechst High Intensity Objects (%) [1]: 1%
Population Membrane Permeable-Phenotype (%) [1]: 5%
Population Mitochondria Different-Phenotype (%) [1]: 4%
Population Mitotic Cells (%) [1]: 40%
Population Normal (%) [1]: 98%
Population Pyknosed Nuclei (%) [1]: 12%
Population Tubulin-Different-Phenotype (%) [1]: 4%
Total Cell Count [1]: 203
Population Apoptotic (%) [2]: 88%
Population Fragmented Nuclei (%) [2]: 15%
Population Healthy Nuclei (%) [2]: 76%
Population Hoechst High Intensity Objects (%) [2]: 0%
Population Membrane Permeable-Phenotype (%) [2]: 8%
Population Mitochondria Different-Phenotype (%) [2]: 6%
Population Mitotic Cells (%) [2]: 11%
Population Normal (%) [2]: 99%
Population Pyknosed Nuclei (%) [2]: 8%
Population Tubulin-Different-Phenotype (%) [2]: 8%
Total Cell Count [2]: 113
Population Apoptotic (%) [3]: 71%
Population Fragmented Nuclei (%) [3]: 23%
Population Healthy Nuclei (%) [3]: 69%
Population Hoechst High Intensity Objects (%) [3]: 2%
Population Membrane Permeable-Phenotype (%) [3]: 8%
Population Mitochondria Different-Phenotype (%) [3]: 3%
Population Mitotic Cells (%) [3]: 28%
Population Normal (%) [3]: 97%
Population Pyknosed Nuclei (%) [3]: 7%
Population Tubulin-Different-Phenotype (%) [3]: 5%
Total Cell Count [3]: 190
Population Apoptotic (%) [4]: 66%
Population Fragmented Nuclei (%) [4]: 16%
Population Healthy Nuclei (%) [4]: 73%
Population Membrane Permeable-Phenotype (%) [4]: 10%
Population Mitochondria Different-Phenotype (%) [4]: 2%
Population Mitotic Cells (%) [4]: 33%
Population Pyknosed Nuclei (%) [4]: 9%
Population Tubulin-Different-Phenotype (%) [4]: 4%
Total Cell Count [4]: 94
Population Apoptotic (%) [5]: 86%
Population Fragmented Nuclei (%) [5]: 27%
Population Healthy Nuclei (%) [5]: 63%
Population Hoechst High Intensity Objects (%) [5]: 2%
Population Membrane Permeable-Phenotype (%) [5]: 3%
Population Mitochondria Different-Phenotype (%) [5]: 0%
Population Mitotic Cells (%) [5]: 13%
Population Normal (%) [5]: 98%
Population Pyknosed Nuclei (%) [5]: 8%
Population Tubulin-Different-Phenotype (%) [5]: 1%
Total Cell Count [5]: 250
Population Apoptotic (%) [6]: 90%
Population Fragmented Nuclei (%) [6]: 16%
Population Healthy Nuclei (%) [6]: 74%
Population Hoechst High Intensity Objects (%) [6]: 0%
Population Membrane Permeable-Phenotype (%) [6]: 5%
Population Mitochondria Different-Phenotype (%) [6]: 7%
Population Mitotic Cells (%) [6]: 9%
Population Normal (%) [6]: 99%
Population Tubulin-Different-Phenotype (%) [6]: 4%
Total Cell Count [6]: 131
Population Apoptotic (%) [7]: 100%
Population Fragmented Nuclei (%) [7]: 23%
Population Healthy Nuclei (%) [7]: 66%
Population Hoechst High Intensity Objects (%) [7]: 1%
Population Membrane Permeable-Phenotype (%) [7]: 6%
Population Mitochondria Different-Phenotype (%) [7]: 4%
Population Mitotic Cells (%) [7]: 0%
Population Normal (%) [7]: 98%
Population Pyknosed Nuclei (%) [7]: 9%
Population Tubulin-Different-Phenotype (%) [7]: 4%
Total Cell Count [7]: 216
Population Apoptotic (%) [8]: 90%
Population Fragmented Nuclei (%) [8]: 16%
Population Healthy Nuclei (%) [8]: 74%
Population Hoechst High Intensity Objects (%) [8]: 2%
Population Membrane Permeable-Phenotype (%) [8]: 5%
Population Mitochondria Different-Phenotype (%) [8]: 1%
Population Mitotic Cells (%) [8]: 10%
Population Normal (%) [8]: 97%
Population Pyknosed Nuclei (%) [8]: 8%
Population Tubulin-Different-Phenotype (%) [8]: 2%
Total Cell Count [8]: 118
Population Apoptotic (%) [9]: 89%
Population Fragmented Nuclei (%) [9]: 19%
Population Healthy Nuclei (%) [9]: 71%
Population Hoechst High Intensity Objects (%) [9]: 2%
Population Membrane Permeable-Phenotype (%) [9]: 4%
Population Mitochondria Different-Phenotype (%) [9]: 3%
Population Mitotic Cells (%) [9]: 10%
Population Normal (%) [9]: 97%
Population Pyknosed Nuclei (%) [9]: 8%
Population Tubulin-Different-Phenotype (%) [9]: 2%
Total Cell Count [9]: 334
Population Apoptotic (%) [10]: 100%
Population Fragmented Nuclei (%) [10]: 13%
Population Healthy Nuclei (%) [10]: 79%
Population Membrane Permeable-Phenotype (%) [10]: 5%
Population Mitochondria Different-Phenotype (%) [10]: 4%
Population Mitotic Cells (%) [10]: 0%
Population Pyknosed Nuclei (%) [10]: 7%
Population Tubulin-Different-Phenotype (%) [10]: 3%
Total Cell Count [10]: 189
Population Apoptotic (%) [11]: 89%
Population Fragmented Nuclei (%) [11]: 23%
Population Healthy Nuclei (%) [11]: 67%
Population Hoechst High Intensity Objects (%) [11]: 3%
Population Membrane Permeable-Phenotype (%) [11]: 6%
Population Mitochondria Different-Phenotype (%) [11]: 3%
Population Mitotic Cells (%) [11]: 10%
Population Normal (%) [11]: 96%
Population Pyknosed Nuclei (%) [11]: 9%
Population Tubulin-Different-Phenotype (%) [11]: 4%
Total Cell Count [11]: 302
Population Apoptotic (%) [12]: 100%
Population Fragmented Nuclei (%) [12]: 21%
Population Healthy Nuclei (%) [12]: 70%
Population Hoechst High Intensity Objects (%) [12]: 2%
Population Membrane Permeable-Phenotype (%) [12]: 7%
Population Mitotic Cells (%) [12]: 0%
Population Normal (%) [12]: 97%
Population Pyknosed Nuclei (%) [12]: 7%
Population Tubulin-Different-Phenotype (%) [12]: 3%
Total Cell Count [12]: 161
